As a reminder, the IC50 is the concentration that gives 50% inhibition. A lower IC50 goes with higher potency.

The record followed here is ChEMBL document CHEMBL1133481, “Resistance-modifying agents. 8. Inhibition of O(6)-alkylguanine-DNA alkyltransferase by O(6)-alkenyl-, O(6)-cycloalkenyl-, and O(6)-(2-oxoalkyl)guanines and potentiation of temozolomide cytotoxicity in vitro by O(6)-(1-cyclopentenylmethyl)guanine” (J Med Chem, 2000).

Where a chain is given by its changes, count along the chain named. “And” between values parts separate entries of the source, which are not always exact repeats. Equal entries are not always repeated. Some results are limits rather than exact numbers.

Assay [1] concerns the target T1, Methylated-DNA--protein-cysteine methyltransferase (Homo sapiens) (UniProt P16455).
T1 sequence (whole entry): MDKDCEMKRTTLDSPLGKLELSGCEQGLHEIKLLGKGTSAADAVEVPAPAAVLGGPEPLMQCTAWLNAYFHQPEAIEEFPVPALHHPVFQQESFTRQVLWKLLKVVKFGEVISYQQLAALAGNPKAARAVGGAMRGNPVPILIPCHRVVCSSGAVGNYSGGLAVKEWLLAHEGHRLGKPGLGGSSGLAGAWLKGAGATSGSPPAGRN
The assay is described as follows: Percent AGT inactivation in HT-29 cell extract at 1 mM. It counts as cell-based.

In assay [2] the target is T2, Methylated-DNA--protein-cysteine methyltransferase (Homo sapiens, UniProt P16455).
T2 sequence (P16455 whole entry): T1 sequence (whole entry)
The experiment in a line: Inhibition of AGT activity to 50% of control rate in HT-29 cell extract. It counts as cell-free.

Assay [3] relates to COLO 205. The assay is described as follows: Level of AGT activity in COLO 205 cell line. The assay is classed as functional, cell-based. The following applies: Homo sapiens.
For assay [4], the system named is HT-29. The assay is described as follows: Cytotoxicity of compound in HT-29 cell line. To be noted: Homo sapiens. It counts as functional, cell-based. In outline:
(§1)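 Colony-forming assay: exponentially growing cells were preincubated 1 h with 10 µM AGT inactivator (0.1% DMSO), then given temozolomide 0–1000 µM final (1% DMSO) for 4 h at 37 °C. Cells were then plated: HT29 on plastic, Colo205 in 0.15% agarose, with inactivator kept at 10 µM. After about 2 weeks, colonies were stained (crystal violet for HT29, MTT for Colo205) and counted. Temozolomide IC50 is mean ± SD of 3 independent experiments.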

Assay [5] concerns HT-29. The experiment in a line: Level of AGT activity in HT-29 cell line. The assay is classed as functional, cell-based. To be noted: Homo sapiens.
Assay [6] relates to COLO 205. The assay is described as follows: Cytotoxicity of compound in COLO 205 cell line. It counts as functional, cell-based. To be noted: Homo sapiens. In outline: as §1
For assay [7], the target named is T2, Methylated-DNA--protein-cysteine methyltransferase. The assay is described as follows: concentration required to reduce AGT activity to 50% of control rate in intact HT-29 human colorectal carcinoma cells. The assay is classed as cell-based. The procedure, abridged:
(§2)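 HT29 cells were grown 3 days in EMEM with 10% FCS, then exposed for 4 h to inactivator in serum-free EMEM (DMSO final 1% or 0.1%). Cells were trypsinized, washed and counted by trypan blue; pellets of 10⁷ cells were homogenized in Tris-HCl pH 8.3 buffer with EDTA, DTT and 200 mM NaCl. AGT activity was assayed in the extracts, and the concentration depleting whole-cell AGT activity by 50% was calculated.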

In assay [8] the target is T1, Methylated-DNA--protein-cysteine methyltransferase (Homo sapiens). The experiment in a line: Percent of AGT inactivation in HT-29 cell extract at 1 mM concentration.
Assay [9] has as its system T3, Methylated-DNA--protein-cysteine methyltransferase (Homo sapiens), P16455 [Y158H].
T3 sequence (whole entry): T1 sequence (whole entry) with Y158H
The experiment in a line: Compound was evaluated for inactivation of Y158H mutant AGT. In outline:
(§3)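 Recombinant wild-type or mutant (P140K, Y158H, G160R, G156A) AGT, made in E. coli with an N-terminal His6 tag and purified by metal affinity, was preincubated with inhibitor for 30 min at 37 °C in 50 mM Tris-HCl pH 7.5, 0.1 mM EDTA, 5 mM DTT and hemocyanin. Residual activity was measured over a further 30 min with methylated DNA substrate. ED50 was read from a plot of % activity lost against inhibitor amount, with a maximum of […] inhibitor.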

In assay [10] the target is T1, Methylated-DNA--protein-cysteine methyltransferase (Homo sapiens). The experiment in a line: Compound was evaluated for inactivation of 156A mutant AGT. In outline: as §3
Assay [11] concerns T4, Methylated-DNA--protein-cysteine methyltransferase (Homo sapiens), P16455 [G160R].
T4 sequence (whole entry): T1 sequence (whole entry) with G160R

For assay [12], the system named is T5, Methylated-DNA--protein-cysteine methyltransferase (Homo sapiens), P16455 [P140K].
T5 sequence (whole entry): T1 sequence (whole entry) with P140K

Assay [13] concerns the target T2, Methylated-DNA--protein-cysteine methyltransferase. The experiment in a line: concentration required to reduce AGT activity to 50% of control rate in HT-29 cell extract. It counts as cell-based. The procedure, abridged: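 HT29 cell extract AGT assay; IC50 is the inhibitor concentration reducing AGT activity to 50% of the control rate.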
For assay [14] the target is unchanged. The experiment in a line: (§4) concentration required to reduce AGT activity to 50% of control rate in intact HT-29 human colorectal carcinoma cells. The assay is classed as cell-based. The procedure, abridged:
as §2

For assay [15] the target is unchanged. The assay is described as §4. It counts as cell-based. In outline:
as §2
The source holds these as a separate data set.

In assay [16] the target is T1, Methylated-DNA--protein-cysteine methyltransferase (Homo sapiens). The assay is described as follows: Compound was evaluated for inactivation of Wild type AGT. The procedure, abridged: as §3
In assay [17] the test system is T4, Methylated-DNA--protein-cysteine methyltransferase (Homo sapiens), P16455 [G160R]. The experiment in a line: Compound was evaluated for inactivation of G160R mutant AGT. The procedure, abridged:
as §3

Assay [18] concerns T5, Methylated-DNA--protein-cysteine methyltransferase (Homo sapiens), P16455 [P140K]. The experiment in a line: Compound was evaluated for inactivation of P140K mutant AGT. In outline:
as §3

In assay [1], `CC(C)C1(COc2nc(N)nc3[nH]cnc23)OCCO1` had an Inactivation of 54%. For the compound `C=CCCCCOc1nc(N)nc2[nH]cnc12`, the Inactivation in assay [1] worked out at 65%. Take `Nc1nc(OCC2=CCC2)c2[nH]cnc2n1`: in [2], the IC50 is 0.55 µM. As to `CC1(C)OCC(COc2nc(N)nc3[nH]cnc23)O1` (stereo not drawn), in assay [1], the Inactivation stood at 0%. Moreover, in [2], the IC50 is > 1000 µM. Turning to `Cn1nnc2c(C(N)=O)ncn2c1=O` [TEMOZOLOMIDE], the results for the Level in the assay with COLO 205 [3] and with HT-29 [5] were 1160 fM/mg and 908 fM/mg, respectively. In addition, the half-maximal inhibitory concentration (IC50) turned out to be 951 µM in the assay with HT-29 [4] and 343 µM with COLO 205 [6]. Turning to `COc1nc(N)nc2nc[nH]c12` [METHYLGUANINE], the IC50 in [7] was 248 µM; in assay [2], 428 µM. The compound `CC(C)CCOc1nc(N)nc2[nH]cnc12` came in with an Inactivation in assay [8] of 24%. Take `CCCCOc1nc(N)nc2[nH]cnc12`: the IC50 in assay [2] came to 493 µM. `Nc1nc(OCc2ccccc2)c2nc[nH]c2n1`: the ED50 was 620 µM in assay [9], 60 µM in [10], 4.7 µM in assay [11] and > 1500 µM in [12]. Regarding `CCCCCCCOc1nc(N)nc2[nH]cnc12`, the Inactivation in assay [1] turned out to be 10%. Also, the IC50 in assay [2] is > 100 µM. Consider `Nc1nc(OCC2CCC2)c2[nH]cnc2n1`, for which the Inactivation in assay [8] was 34%. Besides, the IC50 in [13] was > 1000 µM. The matching figures for `Nc1nc(OCC2CCCC2)c2nc[nH]c2n1`: 0% and > 1000 µM. As for `C=C(C)COc1nc(N)nc2nc[nH]c12`, the IC50 in [14] is 13.5 µM and 9.9 µM; in assay [2], 25 µM.

Regarding `Nc1nc(Oc2cccs2)c2[nH]cnc2n1`, it took 0.003 µM to reach half-maximal inhibition in [2] (IC50). Take `CCC(=O)COc1nc(N)nc2nc[nH]c12`: the IC50 in assay [14] is 94.5 µM and 93.2 µM; in [2] it was 151 µM. For `C#CCOc1nc(N)nc2nc[nH]c12`, the IC50 in assay [14] is 11.5 µM and 11.9 µM; in assay [2], 20 µM.

In the case of `CC/C=C/CCOc1nc(N)nc2[nH]cnc12`, the Inactivation in assay [1] is 88%. In assay [1], `CCC(COc1nc(N)nc2[nH]cnc12)(OC)OC` returned an Inactivation of 0%. In addition, the IC50 in [2] is > 1000 µM. In the case of `CCCCCOc1nc(N)nc2[nH]cnc12`, the IC50 in assay [2] worked out at 1010 µM. The compound `CCCCCCOc1[nH]c(N)nc2ncnc1-2` registered a 50% inhibitory concentration (IC50) in [2] of 554 µM. Consider `C=C(COc1nc(N)nc2nc[nH]c12)c1ccccc1`, for which the half-maximal inhibitory concentration (IC50) is 37.5 µM and 39.6 µM in assay [14]; 77 µM in [2]. In assay [2], `C=C(CC)COc1nc(N)nc2[nH]cnc12` yielded an IC50 of 16 µM.

With `Cn1nnc2c(C(N)=O)ncn2c1=O.Nc1nc(OCC2=CCCC2)c2[nH]cnc2n1`, the 50% inhibitory concentration (IC50) in the assay with HT-29 [4] is 299 µM; with COLO 205 [6], 36 µM. As for `Nc1nc(OCC2CC=CCC2)c2[nH]cnc2n1` (stereo not drawn), the Inactivation in assay [8] was 32%. In assay [13], the IC50 is > 1000 µM. On the same counts, the results for `C=C(COc1nc(N)nc2[nH]cnc12)C(C)C` are 22% and > 1000 µM. In turn, `Nc1nc(OCC2CCCCC2)c2nc[nH]c2n1` came in with an Inactivation in assay [1] of 0%. Also, the IC50 in assay [13] is > 1000 µM. For `CCCOc1nc(N)nc2nc[nH]c12`, the IC50 in assay [13] is > 1000 µM. In the case of `C=CCOc1nc(N)nc2nc[nH]c12`, the IC50 turned out to be 2.7 µM in [14], 8.5 µM in [2] and 5.1 µM in assay [15].

With `Nc1nc(OCC2=CCCC2)c2[nH]cnc2n1`, the concentration for half-maximal inhibition (IC50) in assay [7] worked out at 0.2 µM; in [2] it was 0.39 µM. As to `CCCOc1nc(N)nc2[nH]cnc12`, the Inactivation in [8] was 24%. In the case of `Cn1nnc2c(C(N)=O)ncn2c1=O.Nc1nc(OCc2ccccc2)c2[nH]cnc2n1`, the IC50 was 86 µM in the assay on HT-29 [4] and 14 µM with COLO 205 [6]. Regarding `CC(=O)COc1nc(N)nc2[nH]cnc12`, the IC50 in assay [14] was 95 µM and 119 µM; in assay [2] it was 192 µM. Regarding `Nc1nc(OCCc2ccccc2)c2nc[nH]c2n1`, the half-maximal inhibitory concentration (IC50) in assay [2] turned out to be 548 µM. The same measure, in the same setting: the result for `C=C(C)[C@H]1CC=C(COc2nc(N)nc3[nH]cnc23)CC1` reads 2.6 µM. For the compound `CC(C)CCOc1nc(N)nc2nc[nH]c12`, the 50% inhibitory concentration (IC50) in assay [13] is > 1000 µM. Take `CCOc1nc(N)nc2nc[nH]c12`: the concentration for half-maximal inhibition (IC50) in assay [2] was > 1000 µM. In turn, `COC(COc1[nH]c(N)nc2ncnc1-2)(OC)c1ccccc1` gave an Inactivation in assay [1] of 0%. On the same count and under the same terms, the result for `CCOc1nc(N)nc2[nH]cnc12` reads 0%. In the case of `Nc1nc(OCC2=CCCC2)c2nc[nH]c2n1`, the ED50 was 0.3 µM in assay [16]; 1500 µM in assay [9]; 13 µM in assay [17]; > 1500 µM in assay [18]; 113 µM in assay [10]. Regarding `COC(COc1nc(N)nc2nc[nH]c12)(OC)c1ccccc1`, the IC50 in [2] was > 1000 µM. Turning to `CCOC(C)(COc1nc(N)nc2[nH]cnc12)OCC`, the Inactivation in assay [1] is 0%. Also, the concentration for half-maximal inhibition (IC50) in assay [2] was > 1000 µM. `Nc1nc(OCC2=CCCCC2)c2[nH]cnc2n1` displayed a half-inhibitory concentration (IC50) in [2] of 1.6 µM. In assay [1], `Nc1nc(OCC(=O)c2ccccc2)c2[nH]cnc2n1` showed an Inactivation of 0%. Further, in [13], the IC50 is > 1000 µM. As to `CC/C=C\CCOc1[nH]c(N)nc2ncnc1-2`, the Inactivation in assay [8] worked out at 32%. Also, the IC50 in [13] is > 1000 µM. The matching figures for `CC(C)C(=O)COc1nc(N)nc2nc[nH]c12`: 31% and > 1000 µM.
